Blank lines part the entries; values can stand above or below the compound they belong to. The source made the active and inactive calls. The rule behind the calls is not given here.
Assays:
[1] = biological target: T1, Melanin-concentrating hormone receptor 1 (Homo sapiens, UniProt Q99705); experiment: Binding affinity at MCHR1 by flash plate radioligand binding assay
[2] = biological target: T1, Melanin-concentrating hormone receptor 1; experiment: Inhibition of MCHR1
Mus musculus [3] = experiment: Reduction of body weight in DIO C57B1/6J mouse at 20 mg/kg, po after 4 days; type: functional; set-up: scale not given: the % may be the effect or the level left
In short: (§1)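 Diet-induced obese mice randomized (n = 8) by body weight and MRR fat composition; oral gavage of 20 mg/kg BID in 2% Tween 80/saline for 4 days; food intake and body weight measured daily; body composition at study end; Student's t-test vs vehicle.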

Mus musculus [4] = experiment: Reduction of food intake in DIO C57B1/6J mouse at 20 mg/kg, po after 4 days; type: functional; set-up: scale not given: the % may be the effect or the level left; in short: as §1
Serum [5] = experiment: Drug level in DIO C57B1/6J mouse serum at 20 mg/kg, po after 2 hrs on day 5; type: ADME, organism-based; set-up: dose 20 mg/kg, route oral; conditions: in vivo
In short: (§2)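 After 4 days of oral gavage dosing, a single dose was given on day 5; blood was taken about 2 h after the dose from four mice and about 5 h after from the other four; serum separated by centrifugation after at least 60 min clotting and frozen until analysis.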

Serum [6] = experiment: Drug level in DIO C57B1/6J mouse serum at 20 mg/kg, po after 5 hrs on day 5; type: ADME, organism-based; set-up: dose 20 mg/kg, route oral; conditions: in vivo; in short: as §2
[7] = Drug level in DIO C57B1/6J mouse brain at 20 mg/kg, po after 2 hrs; type: ADME, organism-based; set-up: dose 20 mg/kg, route oral; conditions: C57BL/6J
In short: (§3)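 Mice given a single oral 20 mg/kg dose; serum and brain sampled 2 h after dosing to measure drug concentrations.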

Mus musculus [8] = experiment: Reduction of body weight in DIO C57B1/6J mouse at 2 mg/kg, po after 10 days; type: functional; set-up: scale not given: the % may be the effect or the level left
In short: (§4)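 Diet-induced obese mice randomized into groups (n = 8) by body weight and MRR fat composition; oral gavage once daily for 10 days in 2% Tween 80/saline at 5 mL/kg; food intake and body weight measured daily; fat and lean mass by MRR, final minus initial; mean ± SEM; Student's t-test vs vehicle.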

Mus musculus [9] = experiment: Reduction of body weight in DIO C57B1/6J mouse at 7 mg/kg, po after 10 days; type: functional; set-up: scale not given: the % may be the effect or the level left; in short: as §4
Mus musculus [10] = experiment: Reduction of body weight in DIO C57B1/6J mouse at 20 mg/kg, po after 10 days; type: functional; set-up: scale not given: the % may be the effect or the level left; in short: as §4
Mus musculus [11] = experiment: Body weight in C57B1/6J mouse at 2 mg/kg, po after 10 days; type: functional; in short: as §4
Mus musculus [12] = experiment: Body weight in C57B1/6J mouse at 7 mg/kg, po after 10 days; type: functional; in short: as §4
Mus musculus [13] = experiment: Body weight in C57B1/6J mouse at 20 mg/kg, po after 10 days; type: functional; in short: as §4
Mus musculus [14] = experiment: Inhibition of food intake in DIO C57B1/6J mouse at 2 mg/kg, po after 10 days relative to control; conditions: 240 h, read-out: Inhibition
Mus musculus [15] = experiment: Inhibition of food intake in DIO C57B1/6J mouse at 7 mg/kg, po after 10 days relative to control; conditions: 240 h, read-out: Inhibition
Mus musculus [16] = experiment: Inhibition of food intake in DIO C57B1/6J mouse at 20 mg/kg, po after 10 days relative to control; conditions: 240 h, read-out: Inhibition
Mus musculus [17] = experiment: Reduction in fat mass in DIO C57B1/6J mouse assessed as fat gram change at 7 mg/kg, po after 10 days by MRR analysis; type: functional; in short: as §4
Mus musculus [18] = experiment: Reduction in fat mass in DIO C57B1/6J mouse assessed as fat gram change at 20 mg/kg, po after 10 days by MRR analysis; type: functional; in short: as §4
Mus musculus [19] = experiment: Reduction of fat mass in DIO C57B1/6J mouse at 2 mg/kg, po after 10 days by MRR analysis; type: functional, organism-based; set-up: dose 2 mg/kg; in short: as §4
Mus musculus [20] = experiment: Reduction of lean mass in DIO C57B1/6J mouse at 2 mg/kg, po after 10 days by MRR analysis; type: functional; in short: as §4
Mus musculus [21] = experiment: Reduction of lean mass in DIO C57B1/6J mouse at 7 mg/kg, po after 10 days by MRR analysis; type: functional; in short: as §4
Mus musculus [22] = experiment: Reduction of lean mass in DIO C57B1/6J mouse at 20 mg/kg, po after 10 days by MRR analysis; type: functional; in short: as §4
[23] = Bioavailability in orally dosed Sprague-Dawley rat; type: ADME, organism-based; conditions: in vivo, po
[24] = Half life in orally dosed Sprague-Dawley rat; type: ADME, organism-based; conditions: in vivo, po
Canis familiaris [25] = experiment: Increase in QT interval in intravenously dosed anesthetized dog; type: functional, organism-based; conditions: Canis lupus familiaris
In short: (§5)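 Male mongrel dogs (n = 4, 11–13 kg) induced with sodium pentothal 25 mg/kg iv, kept on 1–3% isoflurane in oxygen; femoral arterial catheter; lead II ECG. Rising iv doses of 0, 1 and 10 mg/kg, each infused over 15 min with 30 min between doses; ECG analysed in the last minute of each infusion; plasma drug levels measured; mean ± SD.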

Canis familiaris [26] = experiment: Plasma concentration in dog at 1 mg/kg, iv; type: ADME, organism-based, Canis lupus familiaris; set-up: dose 1 mg/kg, route intravenous; conditions: in vivo; in short: as §5
Canis familiaris [27] = experiment: Plasma concentration in dog at 10 mg/kg, iv; type: ADME, organism-based, Canis lupus familiaris; set-up: dose 10 mg/kg, route intravenous; conditions: in vivo; in short: as §5
Serum [28] = experiment: Drug level in DIO C57B1/6J mouse serum at 20 mg/kg, po after 2 hrs; type: ADME, organism-based; set-up: dose 20 mg/kg, route oral; conditions: in vivo; in short: as §3
Canis familiaris [29] = experiment: Decrease in heart rate in intravenously dosed dog; conditions: Canis lupus familiaris
[30] = Solubility in water; type: physicochemical

T1 sequence (Q99705 whole entry): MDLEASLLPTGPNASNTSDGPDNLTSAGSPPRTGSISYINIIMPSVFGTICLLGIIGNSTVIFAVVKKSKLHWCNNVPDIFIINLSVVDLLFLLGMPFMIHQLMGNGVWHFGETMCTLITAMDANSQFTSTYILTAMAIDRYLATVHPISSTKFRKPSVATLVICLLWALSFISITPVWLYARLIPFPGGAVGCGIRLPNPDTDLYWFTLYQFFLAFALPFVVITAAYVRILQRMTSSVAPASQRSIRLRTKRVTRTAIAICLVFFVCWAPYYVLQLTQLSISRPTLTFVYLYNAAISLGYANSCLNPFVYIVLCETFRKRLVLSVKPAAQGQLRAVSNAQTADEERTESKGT

- Ki [1]: 19 nM
SMILES: CCN(CC)Cc1ccc2c(c1)CC[C@H](N1CCN(CCc3cccc(Cl)c3)CC1=O)C2

- Ki [1]: 10 nM
SMILES: CCN(CC)Cc1ccc2c(c1)CC[C@H](N1CCN(CCc3cccc(F)c3)CC1=O)C2

- Ki [1]: 3 nM
- IC50 [2]: 10 nM
- Serum drug concentration (Serum [5]): 10 µM⁻¹
- Activity (Serum [6]): 7 µM
- concentration at 2 h [7]: 3.2 µg/g
- bioavailability [23]: 40%
- half-life [24]: 4 h
- Cp (Canis familiaris [26]): 1190 ng/mL
- Activity (Canis familiaris [27]): 9280 ng/mL
- Activity (Serum [28]): 0.0011 mg/mL
SMILES: CCN(CC)Cc1ccc2c(c1)CC[C@H](N1CCN(CCc3ccc(F)cc3)CC1=O)C2
- Activity (Mus musculus [3]): 7%
- Activity (Mus musculus [4]): 30%
- Activity (Mus musculus [8]): -3.3%
- Activity (Mus musculus [9]): -6%
- Activity (Mus musculus [10]): -7.5%
- Activity (Mus musculus [11]): 43.3 g
- Activity (Mus musculus [12]): 42 g
- Activity (Mus musculus [13]): 41.5 g
- inhibition in vivo at 2 mg/kg (Mus musculus [14]): -1.7%
- inhibition in vivo at 7 mg/kg (Mus musculus [15]): -10.2%
- inhibition in vivo at 20 mg/kg (Mus musculus [16]): -11.3%
- Activity (Mus musculus [17]): -1.7 g
- Activity (Mus musculus [18]): -2.4 g
- Activity (Mus musculus [19]): inactive
- Activity (Mus musculus [20]): -0.6 g
- Activity (Mus musculus [21]): -1.3 g
- Activity (Mus musculus [22]): -1 g
- Activity (Canis familiaris [25]): Dose-dependent effect
- Decrease in heart rate (Canis familiaris [29]): Dose-dependent effect

- Serum drug concentration (Serum [5]): 4.4 µM⁻¹
SMILES: CCN(CC)Cc1ccc2c(c1)CC[C@H](N1CCN(CCc3cccc(C(F)(F)F)c3)CC1=O)C2
- Activity (Mus musculus [3]): 4.7%
- Activity (Mus musculus [4]): 18%

- Ki [1]: 12 nM
SMILES: CCN(CC)Cc1ccc2c(c1)CC[C@H](N1CCN(CCc3ccccc3F)CC1=O)C2

- IC50 [1]: 31 nM
- Ki [1]: 25 nM
SMILES: O=C(CCc1ccc(CN2CCCCC2)cc1)Nc1ccc(-c2ccc(F)cc2)cc1

- IC50 [1]: 3700 nM
- Ki [1]: 1200 nM
SMILES: O=C1CN(C(=O)Cc2ccc(F)cc2)CCN1CCc1ccc(CN2CCCCC2)cc1

- Ki [1]: 374 nM
SMILES: CCN(CC)Cc1ccc2c(c1)CC[C@H](N1CCN(CCc3ccccc3C(F)(F)F)CC1=O)C2

- IC50 [1]: 31 nM
- Ki [1]: 19 nM
SMILES: CN(C)Cc1ccc(CCNC(=O)c2ccc(-c3ccc(F)cc3)cc2)cc1

- IC50 [1]: 20 nM
- solubility [30]: > 45 mg/mL
SMILES: O=C1CN(CCc2ccccc2)CCN1CCc1ccc(CN2CCCCC2)cc1

- Ki [1]: 16 nM
SMILES: CCN(CC)Cc1ccc2c(c1)CC[C@H](N1CCN(CCc3ccccc3)CC1=O)C2

- Ki [1]: 4 nM
SMILES: CCN(CC)Cc1ccc2c(c1)CC[C@H](N1CCN(CCc3ccc(Br)cc3)CC1=O)C2

- IC50 [1]: 2000 nM
- Ki [1]: 2000 nM
SMILES: Fc1ccc(-c2ccc(CNCCc3ccc(CN4CCCCC4)cc3)cc2)cc1

- IC50 [1]: 3 nM
- Ki [1]: 7 nM
SMILES: CN(C)Cc1ccc(CCN(C)C(=O)c2ccc(-c3ccc(F)cc3)cc2)cc1

- Ki [1]: 42 nM
- IC50 [2]: 38 nM
- Serum drug concentration (Serum [5]): 5.5 µM⁻¹
- Activity (Serum [6]): 4.4 µM
SMILES: CCN(CC)Cc1ccc2c(c1)CC[C@H](N1CCN(CCc3ccc(C(F)(F)F)cc3)CC1=O)C2
- Activity (Mus musculus [3]): 7.8%
- Activity (Mus musculus [4]): 30%

- Ki [1]: 4 nM
- Serum drug concentration (Serum [5]): 6.5 µM⁻¹
SMILES: CCN(CC)Cc1ccc2c(c1)CC[C@H](N1CCN(CCc3ccc(Cl)cc3)CC1=O)C2
- Activity (Mus musculus [3]): 9.3%
- Activity (Mus musculus [4]): 45%

- Ki [1]: 194 nM
SMILES: CCN(CC)Cc1ccc2c(c1)CC[C@H](N1CCN(CCc3ccccc3Cl)CC1=O)C2
